Data as given in ChEMBL document CHEMBL4699574, “Discovery of Ketone-Based Covalent Inhibitors of Coronavirus 3CL Proteases for the Potential Therapeutic Treatment of COVID-19” (J Med Chem, 2020).
Converted amounts (≈) assume the structure as drawn. The source made the active and inactive calls. The calls are words filed in the database; no cut-off is given here.

How the values were obtained:
SARS-CoV = assay: Antiviral activity against SARS COV-1 infected in monkey Vero 76 cells assessed as reduction in virus-induced cytopathic effect measured after 66 hrs in presence of p-glycoprotein inhibitor CP100356 by neutral red method or cell titer glo-based luminescence assay; type: functional, organism-based; settings: Severe acute respiratory syndrome-related coronavirus, Vero 76, 66 h
Outline: (§1)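 P-glycoprotein transport inhibitor CP-100356 co-dosed at a fixed 0.5 µM throughout a full dose-response of the test inhibitor in the antiviral cytopathic assay.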

[1] = AUC in dog at 2 mg/kg, iv; type: ADME, organism-based, Canis lupus familiaris; set-up: dose 2 mg/kg; settings: in vivo
[2] = Aqueous solubility of compound in 2.5% w/v SBECD, pH 7.4 5 mM phosphate buffer, made isotonic with 4.25% dextrose formulation; type: physicochemical; settings: 2.5% w/v SBECD in phosphate buffer, dose 4.6 mg/ml
[3] = Cytotoxicity against human H9 cells assessed as reduction in cell viability incubated for 7 days by XTT dye based analysis; settings: time 7 day
Human coronavirus 229E [4] = assay: microbe, parasite or virus in culture; settings: MRC5, 96 h
thrombin = thrombin (Homo sapiens, UniProt P00734); assay: Inhibition of human thrombin at 10 uM relative to control
rhinovirus B14 = assay: Antiviral activity against Human rhinovirus 14 infected in human H1-HeLa cells assessed as reduction in virus-induced cytopathogenicity incubated for 2 to 5 days by XTT dye based analysis; type: functional, organism-based; settings: Rhinovirus B
[5] = Cytotoxicity against African green monkey Vero 76 cells measured after 66 hrs by neutral red method or cell titer glo-based luminescence assay; settings: chlorocebus sabaeus
[6] = Aqueous solubility of compound in 2.5% w/v HPCD formulation; type: physicochemical; settings: 2.5% w/v HPCD in water
Cathepsin D [7] = biological target: T1, Cathepsin D (Homo sapiens, UniProt P07339); assay: Inhibition of human cathepsin D
[8] = Half-life in rat at 2 mg/kg, iv; type: ADME, organism-based; settings: in vivo
[9] = Volume of distribution at steady state in rat at 2 mg/kg, iv; type: ADME, organism-based; settings: in vivo
[10] = Volume of distribution at steady state in dog at 2 mg/kg, iv; type: ADME, organism-based, Canis lupus familiaris; settings: in vivo, read-out: Vdss
Caspase-2 [11] = biological target: T2, Caspase-2 (Homo sapiens, UniProt P42575); assay: Inhibition of human Caspase 2 at 10 uM relative to control
[12] = Permeability of compound in human Caco-2 cells; type: ADME, cell-based
Hepacivirus hominis = assay: Inhibition of HCV protease at 10 uM relative to control
Hepatitis C virus = assay: Antiviral activity against Hepatitis C virus replicon infected in human Huh-7 cells assessed as reduction in viral RNA synthesis measured after 24 to 72 hrs by Trizol reagent based RT-PCR analysis; type: functional, organism-based, Hepacivirus hominis
[13] = biological target: Human immunodeficiency virus type 1 protease (Human immunodeficiency virus 1) (UniProt Q72874); assay: Inhibition of HIV1 protease at 10 uM relative to control
[14] = AUC in monkey at 4 mg/kg, iv; type: ADME, organism-based, Macaca mulatta; set-up: dose 4 mg/kg; settings: rhesus monkey, in vivo
Caspase-2 [15] = biological target: T2, Caspase-2; assay: Inhibition of human Caspase 2
[16] = Volume of distribution at steady state in monkey at 4 mg/kg, iv; type: ADME, organism-based, Macaca mulatta; settings: rhesus monkey, in vivo
[17] = Half-life in monkey at 4 mg/kg, iv; type: ADME, organism-based, Macaca mulatta; settings: rhesus monkey, in vivo
[18] = biological target: leukocyte (neutrophil) elastase (Homo sapiens, UniProt P08246); assay: Inhibition of human leukocyte elastase at 10 uM relative to control
[19] = Inhibition of HRV protease; set-up: species or system Human rhinovirus sp.
[20] = Cytotoxicity against human MRC5 cells assessed as reduction in cell viability after 1 to 5 days by XTT dye based assay; settings: time 1-5 day
[21] = Inhibition of Human coronavirus 229E protease
[22] = Clearance in dog at 2 mg/kg, iv; settings: in vivo
[23] = Aqueous solubility of compound in 2.5% w/v SBECD, pH 7.4 5 mM citrate buffer, made isotonic with 4.25% dextrose formulation; type: physicochemical; settings: 2.5% w/v SBECD in citrate buffer
[24] = Cytotoxicity against human HuH-7 cells assessed as reduction in cell viability; type: cell-based
[25] = Inhibition of SARS-CoV-2 3CL protease using DABCYLKTSAVLQ-SGFRKME-EDANS as peptide substrate in presence of PF-00835231 inhibitor incubated for 60 mins by FRET assay; set-up: species or system Severe acute respiratory syndrome coronavirus 2
rhinovirus A16 = assay: Antiviral activity against Human rhinovirus 16 infected in human H1-HeLa cells assessed as reduction in virus-induced cytopathogenicity incubated for 2 to 5 days by XTT dye based analysis; type: functional, organism-based; settings: Rhinovirus A
[26] = Reversible inhibition of SARS coronavirus Urbani 3CL protease(9985 to 10902) using TAMRA-SITSAVLQSGFRKMK(DABCYL)-OH as substrate measured for 10 mins by FRET assay
Outline: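 SARS CoV-1 3CLpro FRET assay; each value calculated from at least eight data points, with at least two independent determinations.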

[27] = Cytotoxicity against human MRC5 cells assessed as reduction in cell viability incubated for 4 days by XTT dye based assay; settings: time 4 day
[28] = Inhibition of HCV protease; set-up: species or system Hepacivirus hominis
chymotrypsin = assay: Inhibition of human chymotrypsin at 10 uM relative to control
Human coronavirus 229E [29] = assay: Antiviral activity against Human coronavirus 229E infected in human MRC5 cells assessed as reduction in virus-induced cytopathogenicity incubated for 4 days in presence of p-glycoprotein inhibitor CP100356 by XTT dye based assay; type: functional, organism-based; settings: time 4.0 day; outline: as §1
[30] = AUC in rat at 2 mg/kg, iv; type: ADME, organism-based; set-up: dose 2 mg/kg; settings: in vivo
pepsin = assay: Inhibition of human pepsin at 10 uM relative to control
[31] = Inhibition of human pepsin
Cathepsin B [32] = biological target: T3, Cathepsin B (Homo sapiens, UniProt P07858); assay: Inhibition of human cathepsin B
[33] = Metabolic stability in human liver microsomes assessed as half life; type: ADME, Microsome
Neutrophil elastase = Neutrophil elastase (Homo sapiens, UniProt P08246); assay: Inhibition of human leukocyte elastase
[34] = Inhibition of human chymotrypsin
[35] = tested on: Human immunodeficiency virus 1; assay: Antiviral activity against HIV-1-RF infected in human H9 cells assessed as reduction in virus-induced cytopathogenicity incubated for 7 days by XTT dye based analysis; type: functional, organism-based; settings: Human immunodeficiency virus 1, RF, H9, 168 h
[36] = biological target: Human immunodeficiency virus type 1 protease (Human immunodeficiency virus 1, UniProt Q72874); assay: Inhibition of HIV1 protease
Cathepsin D [37] = biological target: T1, Cathepsin D; assay: Inhibition of human cathepsin D at 10 uM relative to control
Human betaherpesvirus 5 = assay: Antiviral activity against Human cytomegalovirus AD169 infected in human MRC5 cells assessed as reduction in viral replication measured after 5 days by ELISA; type: functional, cell-based; settings: Human betaherpesvirus 5, AD169, MRC5, 120 h
Cathepsin B [38] = biological target: T3, Cathepsin B; assay: Inhibition of human cathepsin B at 10 uM relative to control
Prothrombin = Prothrombin (Homo sapiens, UniProt P00734); assay: Inhibition of human thrombin
[39] = Cytotoxicity against human H1-HeLa cells assessed as reduction in cell viability measured after 2 to 5 days by XTT assay; type: cell-based; settings: time 2-5 day
[40] = Half life in dog at 2 mg/kg, iv; type: ADME, organism-based, Canis lupus familiaris; settings: in vivo

T1 sequence (P07339 65-162 limits assumed): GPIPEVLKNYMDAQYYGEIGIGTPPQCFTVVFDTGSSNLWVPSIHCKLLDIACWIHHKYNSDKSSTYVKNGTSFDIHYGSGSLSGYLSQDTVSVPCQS
T1 sequence (P07339 169-412 limits assumed): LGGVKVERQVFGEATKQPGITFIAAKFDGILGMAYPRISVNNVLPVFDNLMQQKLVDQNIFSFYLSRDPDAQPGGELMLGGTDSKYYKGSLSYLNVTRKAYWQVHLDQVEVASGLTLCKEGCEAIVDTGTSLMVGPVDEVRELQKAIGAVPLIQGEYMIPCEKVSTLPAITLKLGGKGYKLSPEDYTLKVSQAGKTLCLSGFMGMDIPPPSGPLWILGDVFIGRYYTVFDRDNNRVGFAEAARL
T2 sequence (P42575 170-325 limits assumed): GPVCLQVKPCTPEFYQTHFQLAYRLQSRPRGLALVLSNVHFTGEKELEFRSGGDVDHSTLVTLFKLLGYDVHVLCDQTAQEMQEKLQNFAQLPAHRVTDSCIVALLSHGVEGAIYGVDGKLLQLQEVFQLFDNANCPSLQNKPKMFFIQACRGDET
T2 sequence (P42575 334-452 limits assumed): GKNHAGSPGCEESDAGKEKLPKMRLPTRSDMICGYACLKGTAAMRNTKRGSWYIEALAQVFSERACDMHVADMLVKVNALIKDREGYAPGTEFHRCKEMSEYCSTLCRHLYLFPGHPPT
Sequence of leukocyte (neutrophil) elastase (P08246 whole entry): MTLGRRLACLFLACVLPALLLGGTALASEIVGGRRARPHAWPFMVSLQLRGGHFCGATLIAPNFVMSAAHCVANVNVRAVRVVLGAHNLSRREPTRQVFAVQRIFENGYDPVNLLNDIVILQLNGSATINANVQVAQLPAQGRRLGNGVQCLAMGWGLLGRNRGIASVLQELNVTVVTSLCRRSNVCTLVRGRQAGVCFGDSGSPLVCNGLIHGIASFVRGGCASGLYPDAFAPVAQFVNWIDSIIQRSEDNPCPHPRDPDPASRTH
Sequence of Neutrophil elastase (P08246 whole entry): as above

## COc1cccc2[nH]c(C(=O)N[C@@H](CC(C)C)C(=O)N[C@@H](C[C@@H]3CCNC3=O)C(=O)CO)cc12 [PF-00835231]
SARS-CoV
  EC50: 1.1 µM
[1]
  AUC: 3.8 µg·h/mL
[2]
  solubility: 4.6 mg/mL (≈ 9.73 mM)
[3]
  CC50 at 168 h: > 32 µM
Human coronavirus 229E [4]
  EC50: 0.009 µM
thrombin
  inhibition at 10 µM: -28%
Rhinovirus B14
  EC50: > 100 µM
[5]
  CC50 at 66 h: 452 µM
[6]
  solubility: 6.6 mg/mL (≈ 14 mM)
Cathepsin D [7]
  IC50: > 10 µM
[8]
  t1/2: 1 min
[9]
  Vdss: 1.2 L/kg
[10]
  Vd: 0.4 L/kg
Caspase-2 [11]
  inhibition at 10 µM: -20%
[12]
  permeability: Impermeable
Hepacivirus hominis
  inhibition: 16%
Hepatitis C virus
  EC50: > 320 µM
[13]
  inhibition: 0%
[14]
  AUC: 3.8 µg·h/mL
Caspase-2 [15]
  IC50: > 10 µM
[16]
  Vdss: 0.6 L/kg
[17]
  t1/2: 1.6 min
[18]
  inhibition at 10 µM: -31%
[19]
  IC50: 1.7 µM
[20]
  CC50: > 100 µM
[21]
  IC50: 0.004 µM
[22]
  clearance: 0.63 L/h/kg
[23]
  solubility: 4.6 mg/mL (≈ 9.73 mM)
[24]
  CC50: > 320 µM
[25]
  IC50: 0.00027 µM
Rhinovirus A16
  EC50: > 100 µM
[26]
  IC50: 0.004 µM
[27]
  CC50 at 96 h: > 40 µM
[28]
  IC50: > 10 µM
chymotrypsin
  inhibition at 10 µM: 8%
Human coronavirus 229E [29]
  Activity: Active
[30]
  AUC: 1.2 µg·h/mL
pepsin
  inhibition at 10 µM: -2%
[31]
  IC50: > 10 µM
Cathepsin B [32]
  IC50: 1.3 µM
[33]
  half-life: 1.78 h
Neutrophil elastase
  IC50: > 10 µM
[34]
  IC50: > 10 µM
[35]
  EC50: > 32 µM
[36]
  IC50: > 10 µM
Cathepsin D [37]
  inhibition at 10 µM: 3%
Human betaherpesvirus 5
  EC50: > 100 µM
Cathepsin B [38]
  inhibition at 10 µM: 93%
Prothrombin
  IC50: > 10 µM
[39]
  CC50: > 1260 µM
[40]
  half-life: 1.3 h
